Shown are actives, neighbours in structure and some others; about 1.6% of the full set was active somewhere.
dFosB act = activators of delta FosB homodimer, primary screen, biochemical, fluorescence polarization, TAMRA-CDK5 oligo, single point | Protein FosB (Mus musculus), P13346 | purified delta FosB; percent of positive-control signal above neutral wells | activation, % at 25 µM | 340,000 compounds, 0.99% hits;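 active = mean activation above about 17%, with every replicate also reaching it, limit read from the data, passing the limit was not always enough; inconclusive = only one of the two conditions met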
SR-BI HDL uptake = inhibitors of SR-BI mediated HDL lipid uptake, primary screen, ldlA[mSR-BI] cells, fluorescence, single point; 320,000 compounds, 0.96% hits; ldlA[mSR-BI] CHO cells, DiI-HDL uptake fluorescence, 3 h; Scavenger receptor class B member 1 (Mus musculus), Q61009; AID 488896, 2010; inhibition, % at 12.5 µM;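 active = mean replicate inhibition of at least 70% and a set share of replicates each scoring 70 or more; inconclusive = meets just one of the two criteria; inactive = fails both criteria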
SR-BI DiI-HDL act = activators of SR-BI mediated DiI-HDL uptake, primary screen, ldlA[mSR-BI] CHO cells, DiI fluorescence; 3 h; 100 = double the neutral-control signal; activation, % at 12.5 µM; 320,000 compounds, 0.096% hits;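 active = mean replicate activation of at least 60% and every replicate at or above 60%; inconclusive = mean or all-replicate condition met, but not both; inactive = mean below 60% and not all replicates reaching 60%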
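system = CHO ldlA[mSR-BI] cells, LDL receptor-null, SR-BI overexpressing | medium = Ham's F12 with 0.5% BSA, HEPES 25 mM, pH 7.4 | probe or stimulus = DiI-HDL 10 µg/mL | compound dosing = single-point compound dose | incubation = compound exposure 3 h, 37 °C | technique = DiI fluorescence, bottom read | read-out = cell-associated DiI fluorescence as measure of HDL uptake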
PvdQ inh = P. aeruginosa PvdQ acylase inhibitors, primary screen, biochemical, fluorescence, plate reader and imaging, single point; PvdQ acylase [Pseudomonas aeruginosa LESB58]; purified PvdQ acylase; inhibition, % at 10 µM; 340,000 compounds, 0.063% hits; in the data active = inhibition above about 30%, passing the limit was not always enough; inconclusive = no clear call, values can overlap the other calls
S100A4 MyoIIA = inhibitors of S100A4-myosin IIA peptide binding, primary screen, biochemical, fluorescence polarization, TAMRA-MyoIIA peptide; Protein S100-A4 (Homo sapiens), P26447; inhibition, % at 10.7 µM; 360,000 compounds, 0.14% hits; AID 652163, 2013;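 active = mean inhibition of at least 70% across replicates, with every replicate also reaching that level; inconclusive = mean inhibition reaches 70% but some replicates fall short; inactive = mean inhibition below 70%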
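Material: human S100A4 monomer with TAMRA-labelled myosin IIA peptide; buffer or medium: HEPES pH 7.2 with CaCl2, KCl, NaCl, DTT, Triton; compound dosing: one concentration per compound; schedule: 5 min incubation before reading; benchmarks: neutral control DMSO, positive control TFP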
RAD54 inh = inhibitors of human RAD54 branch migration, primary screen, biochemical, fluorescence, single point; DNA repair and recombination protein RAD54-like (Homo sapiens), Q92698; 360,000 compounds, 0.14% hits; RAD54 Holliday junction branch migration, FAM/BHQ fluorescence; inhibition, % at 10.4 µM;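 active = mean normalized replicate activity at least 40 and at least half of replicates scoring 40 or more; inconclusive = only one of the two criteria met; inactive = mean below 40 and under half of replicates reaching 40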;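 note: inhibitors cause a drop in the FAM fluorescence signal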
Target sequence (Q92698 whole entry, looked up): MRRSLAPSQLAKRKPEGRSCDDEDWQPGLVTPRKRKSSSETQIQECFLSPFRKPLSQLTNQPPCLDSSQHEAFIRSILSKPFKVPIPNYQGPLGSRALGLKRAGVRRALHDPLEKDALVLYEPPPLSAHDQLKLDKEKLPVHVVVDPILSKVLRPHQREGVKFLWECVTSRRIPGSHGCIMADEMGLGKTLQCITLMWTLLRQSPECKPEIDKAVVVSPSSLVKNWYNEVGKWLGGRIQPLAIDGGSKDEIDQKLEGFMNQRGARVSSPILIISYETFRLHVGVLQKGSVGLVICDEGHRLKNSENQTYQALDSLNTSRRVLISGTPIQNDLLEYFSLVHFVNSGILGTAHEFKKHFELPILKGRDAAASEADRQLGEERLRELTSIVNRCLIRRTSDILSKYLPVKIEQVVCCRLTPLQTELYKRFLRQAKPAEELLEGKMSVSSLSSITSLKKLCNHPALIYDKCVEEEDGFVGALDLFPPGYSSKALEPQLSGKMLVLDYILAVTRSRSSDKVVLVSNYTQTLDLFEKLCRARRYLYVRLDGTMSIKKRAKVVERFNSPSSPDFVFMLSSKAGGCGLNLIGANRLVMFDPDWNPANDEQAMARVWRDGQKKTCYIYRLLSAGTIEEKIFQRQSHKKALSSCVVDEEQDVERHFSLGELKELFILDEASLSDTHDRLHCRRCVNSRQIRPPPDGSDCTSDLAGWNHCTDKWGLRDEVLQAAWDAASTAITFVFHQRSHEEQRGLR
DiI quencher = quenches DiI-HDL fluorescence, an SR-BI assay artifact. shares compounds with SR-BI HDL uptake. cell-free DiI-HDL fluorescence quenching, 30 min. AC50, µM (series often up to 35 µM). 470 compounds, 20% hits. AID 540326;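 active = quenching, a falling signal, with AC50 below a set limit tied to the top valid dose, actives reach about 32 µM in these data; inconclusive = no clear call, values can overlap the other calls; inactive = rising signal, and the rest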
Hits are given with their value; n = inactive; u = inconclusive; x = no result given.

SMILES	dFosB act	SR-BI HDL uptake	SR-BI DiI-HDL act	PvdQ inh	S100A4 MyoIIA	RAD54 inh	DiI quencher
COc1ccc(NC(=O)Nc2nnc(-c3ccccc3SCc3ccccc3)s2)cc1	n	101	n	n	x	n	3.2µM
C[C@H]1CN([C@@H](C)CO)C(=O)c2cccc(NS(=O)(=O)c3ccc(Cl)cc3)c2O[C@H]1CN(C)Cc1ccc(Cl)c(Cl)c1	x	x	x	x	n	n	x
CS(=O)(=O)Nc1ccc2c(c1)[C@H]1C[C@H](CC(=O)NCc3ccccc3)O[C@@H](CO)[C@H]1O2	x	x	x	x	n	n	x
CC(C)(C)C(=O)Nc1sc2c(c1-c1nc3ccccc3[nH]1)CCCC2	n	104	n	n	n	n	9µM
C[C@@H]1CN([C@@H](C)CO)C(=O)c2cc(-c3ccccc3)cnc2O[C@H]1CN(C)C(=O)C1CCCCC1	x	x	x	x	n	n	x
COc1ccc(CCNC(=O)c2ccc3c(c2)N(Cc2ccc(F)cc2)CCS3)c(OC)c1	n	82	n	n	n	n	n
Cc1cccc(N2CCN(C(=O)Cn3cccc3C(=O)c3ccccc3)CC2)c1C	n	73	n	n	x	x	n
Cc1ccsc1-c1nc(-c2ccccc2)c(-c2ccccc2)[nH]1	n	71	n	n	x	n	32µM
COc1ccc(NC(=O)CS(=O)(=O)Cc2nc(-c3ccc(C)cc3)oc2C)cc1	n	n	n	n	n	x	x
CCCCN(Cc1ccccc1)c1ncnc2nc[nH]c12	n	74	n	n	x	n	n
COc1cccc2c1cc1c(=O)n(CC(=O)N3CCN(c4cccc(C)c4C)CC3)nc(C)n12	n	n	n	n	n	n	n
C[C@@H]1CN([C@@H](C)CO)C(=O)c2cc(NC(=O)Nc3ccc4c(c3)OCO4)ccc2O[C@H]1CN(C)Cc1ccc(Cl)c(Cl)c1	x	x	x	x	n	n	x
CCOC(=O)C1CCCN(C(=O)c2cc(COc3ccc(C)nc3)on2)C1 (stereo unspecified)	n	n	n	n	n	n	n
CCOc1ccc(NC(=O)CN(C)C(=O)c2cc([N+](=O)[O-])ccc2N2CCCCC2)cc1OCC	n	n	n	n	n	n	x
CNC(=O)C[C@H]1CC[C@H]2[C@@H](COc3ccc(NC(=O)c4cc(C)on4)cc3C(=O)N2C)O1	x	x	x	x	x	n	x
Cc1ccc(-c2cnc3c(c2)C(=O)N([C@H](C)CO)C[C@@H](C)[C@@H](CN(C)C(=O)c2cccnc2)O3)cc1	x	x	x	x	n	n	x
COc1ccc(-c2csc(NCCc3nc4cc(Cl)c(N5CCCCC5)cc4n3CCOCCO)n2)cc1	n	83	n	n	n	n	13µM
CN1/C(=C/c2cccc[n+]2CCO)Sc2ccccc21	n	n	n	n	n	n	x
CC(C)NC(=O)N(C)C[C@@H]1Oc2c(NC(=O)CCCCCC(=O)Nc3ccccc3N)cccc2C(=O)N([C@@H](C)CO)C[C@H]1C	x	x	x	x	n	x	x
Cc1ccc(-c2ccc(=O)n(CC(=O)Nc3ccc4c(c3)OCCO4)n2)cc1	n	n	n	n	n	x	x
CCC1CCCCN1C(=O)CSc1nnc(-c2ccco2)o1 (stereo unspecified)	n	76	n	n	x	n	n
CCC(C)(C)NC(=O)C(c1ccc(C)cc1)N(Cc1cccs1)C(=O)c1ccc2c(c1)OCCO2 (stereo unspecified)	n	77	n	n	x	n	n
COc1ccc(OC)c(CCNC(=O)c2ccc3c(c2)N(Cc2ccc(F)cc2)CCS3)c1	n	82	n	n	x	n	n
O=C(CN(C(=O)Cn1nnc(-c2ccc(F)cc2)n1)C1CCCC1)NC1CCCC1	n	94	n	n	x	n	n
O=C(CCCC(=O)N(CC(=O)NC1CCCC1)C1CCCC1)Nc1ccccn1	n	u	n	n	x	n	n
SMILES	dFosB act	SR-BI HDL uptake	SR-BI DiI-HDL act	PvdQ inh	S100A4 MyoIIA	RAD54 inh	DiI quencher
COc1cccc(-c2csc(N3CCN(C(=S)Nc4cccc(Cl)c4)CC3)n2)c1	n	79	n	n	n	n	n
O=C(C[C@@H]1CC[C@@H]2[C@H](COC[C@H](O)CN2C(=O)Nc2cccc(F)c2)O1)NCc1ccccc1Cl	x	x	x	x	n	n	x
O=C(NC1CCCC1)C(c1c[nH]c2ccccc12)N(C(=O)Cn1nnc(-c2ccc(Cl)cc2)n1)c1ccccc1 (stereo unspecified)	n	n	n	n	x	n	n
COC(=O)c1c(C)[nH]c(C(=O)C(C)OC(=O)C2CC(=O)N(c3ccc(C)cc3)C2)c1C (stereo unspecified)	n	77	n	n	n	n	n
CC(C)NC(=O)Nc1ccc2c(c1)C(=O)N([C@@H](C)CO)C[C@H](C)[C@@H](CN(C)C(=O)c1ccncc1)OCCCC[C@H](C)O2	x	x	x	x	n	n	x
CCOC(=O)C1=C(COC(=O)/C=C/c2ccc(OC)c(OC)c2)NC(=O)NC1C (stereo unspecified)	n	n	n	n	n	n	x
COC(=O)c1ccc2c(=O)n(CCCCCC(=O)NCc3ccc4c(c3)OCO4)c(=O)[nH]c2c1	n	n	n	n	x	n	x
C[C@H](NC(=O)C[C@@H]1CC[C@@H](NC(=O)C2CCC2)[C@@H](CO)O1)c1ccccc1	x	x	x	x	n	n	x
C[C@H](CO)N1C[C@H](C)[C@H](CN(C)C(=O)Nc2ccc(C(F)(F)F)cc2)OCCCC[C@H](C)Oc2ccc(NC(=O)Cc3ccccc3)cc2C1=O	x	x	x	x	x	n	x
C[C@@H]1CN([C@@H](C)CO)S(=O)(=O)c2ccc(C3=CCCCC3)cc2O[C@@H]1CN(C)Cc1ccccn1	x	x	x	x	n	n	x
O=C(CN1C(=O)/C(=C/c2ccccc2)SC1=S)NC1C=CS(=O)(=O)C1 (stereo unspecified)	n	n	n	n	n	n	x
COc1ccc(CCNC(=O)c2ccc3c(c2)N(Cc2ccc(C)cc2)CCS3)cc1OC	n	75	n	n	x	n	n
COCC(=O)N1CC2(C1)[C@H](c1ccc(C3=CCCC3)cc1)[C@H](CO)N2C(=O)COC	x	x	x	x	n	x	x
Cc1cccc(N2CCN(C(=O)CN3C(=O)NC4(CCCCCC4)C3=O)CC2)c1C	n	73	n	n	n	n	n
COc1ccc(C)cc1N(CC(=O)NC1CCCC1)C(=O)Cn1nnc(-c2ccc(C)o2)n1	n	76	n	n	n	n	n
CCCC#Cc1ccc2c(c1)O[C@H](CN(C)C(C)=O)[C@@H](C)CN([C@@H](C)CO)S2(=O)=O	x	x	x	x	n	n	x
CC(C)N1CCc2c(sc(NC(=O)c3ccc4ccccc4c3)c2C(N)=O)C1	n	n	n	n	n	n	x
COc1ccc2c3c([nH]c2c1)[C@H](CO)N(C(=O)CN1CCOCC1)CC31CCN(CC2CCCC2)CC1	x	x	x	x	n	x	x

Screening data from PubChem.
